In ChEMBL document CHEMBL1667823, “Design and synthesis of 4-arylpiperidinyl amide and N-arylpiperdin-3-yl-cyclopropane carboxamide derivatives as novel melatonin receptor ligands” (Bioorg Med Chem Lett, 2011):

test system: CHO-Galpha16; experiment: Intrinsic activity at rat MT1 receptor expressed in CHO-Galpha16 cells assessed as Ca2+ mobilization after 20 mins by FLIPR assay relative to ramelteon; assay type: cell-based; details: not given
In short: (§1)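 CHO-Galpha16 cells expressing rat MT1 or MT2, plated 24 h ahead, loaded with Fluo4-AM (1.5 final) plus pluronic acid in HBSS/20 mM HEPES/0.1% BSA pH 7.4 with 2.5 mM probenecid, 1 h at 37 °C, then washed. Ca2+ read by FLIPR. Agonist mode: 15 s baseline, compound added, 3 min read. Antagonist mode: compound preincubated 20 min at room temperature, then melatonin at EC80, 3 min read.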

Row | Structure (SMILES) | Intrinsic activity [%]
1 | COc1cccc(C2CCN(C(=O)C3CCC3)CC2)c1 | 52
2 | COc1cccc(N2CCC[C@@H](NC(=O)C3CC3)C2)c1 | 30
3 | COc1cccc(C2CCN(C(C)=O)CC2)c1 | 6
4 | COc1cccc(C2CCN(C(=O)C3CC3(C)C)CC2)c1 (centres undefined) | 33
5 | CCC(CC)C(=O)N1CCC(c2cccc(OC)c2)CC1 | 32
6 | COc1cccc(C2CCN(C(=O)CC(C)C)CC2)c1 | 39
7 | COc1ccccc1C1CCN(C(=O)C2CC2)CC1 | 2
8 | COc1cc(N2CCC[C@@H](NC(=O)C3CC3)C2)ccc1Cl | 19
9 | CC(C)Oc1cccc(C2CCN(C(=O)C3CC3)CC2)c1 | 9

test system: not listed separately; experiment: Binding affinity to rat MT1 receptor expressed in CHO-Galpha16 cells assessed as Ca2+ mobilization after 20 mins by FLIPR assay; assay type: cell-based; details: not given; in short: as §1

Row | Structure (SMILES) | EC50 [nM]
10 | COc1cccc(N2CCC[C@@H](NC(=O)C3CC3)C2)c1 | 3500
11 | COc1cccc(C2CCN(C(C)=O)CC2)c1 | > 10000
12 | COc1ccccc1C1CCN(C(=O)C2CC2)CC1 | > 10000
13 | COc1cc(N2CCC[C@@H](NC(=O)C3CC3)C2)ccc1Cl | > 10000
14 | CC(C)Oc1cccc(C2CCN(C(=O)C3CC3)CC2)c1 | > 10000

Now those with a lower EC50, led by results:

Row | EC50 [nM] | Structure (SMILES)
15 | 2300 | CCC(CC)C(=O)N1CCC(c2cccc(OC)c2)CC1
16 | 1700 | COc1cccc(C2CCN(C(=O)CC(C)C)CC2)c1
17 | 640 | COc1cccc(C2CCN(C(=O)C3CC3(C)C)CC2)c1 (centres undefined)
18 | 380 | COc1cccc(C2CCN(C(=O)C3CCC3)CC2)c1

organism: Rattus norvegicus; experiment: Ratio of Ki for rat MT1 to Ki for rat MT2; details: not given
In short: (§2)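 Rat MT1 or MT2 membranes from CHO-Galpha16 cells incubated with [3H]-melatonin (0.5 nM final, 80 Ci/mmol) in 50 mM Tris/HCl pH 7.4, 5 mM MgCl2. Nonspecific binding defined with excess melatonin. Stopped by rapid GF/B filtration with five ice-cold washes. Ki from IC50 via Cheng–Prusoff.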

Row | Ratio Ki | Structure (SMILES)
19 | 4 | COc1cc(N2CCC[C@@H](NC(=O)C3CC3)C2)ccc1Cl

organism: Rattus norvegicus; experiment: Intrinsic activity at rat MT2 receptor expressed in CHO-Galpha16 cells assessed as Ca2+ mobilization after 20 mins by FLIPR assay relative to agomelatine; assay type: cell-based; details: not given; in short: as §1

Row | Structure (SMILES) | Intrinsic activity [%]
20 | COc1cccc(C2CCN(C(=O)C3CCC3)CC2)c1 | 62
21 | COc1cccc(N2CCC[C@@H](NC(=O)C3CC3)C2)c1 | 23
22 | COc1cccc(C2CCN(C(C)=O)CC2)c1 | 19
23 | COc1cccc(C2CCN(C(=O)C3CC3(C)C)CC2)c1 (centres undefined) | 30
24 | CCC(CC)C(=O)N1CCC(c2cccc(OC)c2)CC1 | 35
25 | COc1cccc(C2CCN(C(=O)CC(C)C)CC2)c1 | 35
26 | COc1ccccc1C1CCN(C(=O)C2CC2)CC1 | 3
27 | COc1cc(N2CCC[C@@H](NC(=O)C3CC3)C2)ccc1Cl | 23
28 | CC(C)Oc1cccc(C2CCN(C(=O)C3CC3)CC2)c1 | 10

test system: CHO-Galpha16; experiment: Inhibition of rat MT2 receptor expressed in CHO-Galpha16 cells relative to control; assay type: cell-based; details: dose or concentration not given here; in short: as §1

Row | Structure (SMILES) | inhibition [%]
29 | COc1cccc(N2CCC[C@@H](NC(=O)C3CC3)C2)c1 | 97
30 | COc1cc(N2CCC[C@@H](NC(=O)C3CC3)C2)ccc1Cl | 98

test system: not listed separately; experiment: Binding affinity to rat MT2 receptor expressed in CHO-Galpha16 cells assessed as Ca2+ mobilization after 20 mins by FLIPR assay; assay type: cell-based; details: not given; in short: as §1

Row | Structure (SMILES) | EC50 [nM]
31 | COc1cccc(N2CCC[C@@H](NC(=O)C3CC3)C2)c1 | 93
32 | COc1cccc(C2CCN(C(C)=O)CC2)c1 | > 10000
33 | COc1ccccc1C1CCN(C(=O)C2CC2)CC1 | > 10000
34 | COc1cc(N2CCC[C@@H](NC(=O)C3CC3)C2)ccc1Cl | > 10000
35 | CC(C)Oc1cccc(C2CCN(C(=O)C3CC3)CC2)c1 | > 10000

Results, then the molecule that gave them:

Row | EC50 [nM] | Structure (SMILES)
36 | 790 | CCC(CC)C(=O)N1CCC(c2cccc(OC)c2)CC1
37 | 1800 | COc1cccc(C2CCN(C(=O)CC(C)C)CC2)c1
38 | 147 | COc1cccc(C2CCN(C(=O)C3CC3(C)C)CC2)c1 (centres undefined)
39 | 200 | COc1cccc(C2CCN(C(=O)C3CCC3)CC2)c1

test system: not listed separately; experiment: Displacement of [3H]melatonin from rat MT1 receptor expressed in CHO-Galpha16 cells; assay type: cell-based; details: not given; in short: as §2

Row | IC50 [nM] | Structure (SMILES) | Ki [nM]
40 |  | COc1cccc(C2CCN(C(=O)C3CCC3)CC2)c1 | 140
41 |  | COc1cccc(N2CCC[C@@H](NC(=O)C3CC3)C2)c1 | 1000
42 | 440 | COc1cc(N2CCC[C@@H](NC(=O)C3CC3)C2)ccc1Cl | 130

test system: CHO-Galpha16; experiment: Inhibition of rat MT1 receptor expressed in CHO-Galpha16 cells relative to control; assay type: cell-based; parameters: concentration or dose not given beside the values; details: dose or concentration not given here; in short: as §1

Row | Structure (SMILES) | inhibition [%]
43 | COc1cc(N2CCC[C@@H](NC(=O)C3CC3)C2)ccc1Cl | 94

test system: not listed separately; experiment: Displacement of [3H]melatonin from rat MT2 receptor expressed in CHO-Galpha16 cells; assay type: cell-based; details: not given; in short: as §2

Row | IC50 [nM] | Structure (SMILES) | Ki [nM]
44 |  | COc1cccc(C2CCN(C(=O)C3CCC3)CC2)c1 | 67
45 | 10 | COc1cccc(N2CCC[C@@H](NC(=O)C3CC3)C2)c1 | 95
46 | 24 | COc1cc(N2CCC[C@@H](NC(=O)C3CC3)C2)ccc1Cl | 31
